Source: ChEMBL document CHEMBL1157283, “Cytotoxic xenia diterpenoids from the soft coral Xenia umbellata” (2006)
Converted amounts (≈) assume the structure as drawn.

Experiments:
[1] = tested on: A549; assay: Cytotoxicity against human A549 cells; type: functional, cell-based
Method in brief: (§1)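 Human A549 (lung adenocarcinoma) and HT-29 (colon adenocarcinoma) cells were obtained from ATCC. In vitro cytotoxicity was measured on the cultured cells.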

[2] = tested on: HT-29; assay: Cytotoxicity against human HT29 cells; type: functional, cell-based; method in brief: as §1
[3] = tested on: P388; assay: Cytotoxicity against mouse P388 cells; type: functional; conditions: read-out: ED50 (the source's name)

## CC(C)(O)/C=C/C=C(/C=O)[C@H]1CC[C@@]2(C)C[C@](O)(CC[C@H]2O)[C@@H]1C=O
[1]
  Activity: Not toxic
[2]
  Activity: Not toxic

## CC(C)(O)/C=C/C=C1/COC(=O)[C@H]2C3=CC[C@@H](O)[C@@](C)(CC[C@H]12)C3
[1]
  Activity: Not toxic
[2]
  Activity: Not toxic

## C=C1C[C@@H](O)/C=C(\C)CC[C@@H]2/C(=C\C=C\C(C)(C)O)[C@@H](OC)O[C@H](OC)[C@@H]12
[1]
  Activity: Not toxic
[2]
  Activity: Not toxic

## C=C1CC[C@@H]2O[C@@]2(C)CC[C@H](/C(=C\CC(O)C(C)(C)O)COC(C)=O)[C@H]1C(=O)OC (stereo partly drawn) [UMBELLACIN H]
[3]
  EC50: 3.4 µg/mL (≈ 8.01 µM)
[1]
  Activity: Not toxic
[2]
  Activity: Not toxic

## COC(=O)[C@H]1C2=CC[C@@H](O)[C@@](C)(CC[C@@H]1/C(=C\CC(O)C(C)(C)O)COC(C)=O)C2 (stereo partly drawn) [UMBELLACIN E]
[3]
  EC50: 3.8 µg/mL (≈ 8.95 µM)
[1]
  Activity: Not toxic
[2]
  Activity: Not toxic

## COC(=O)[C@@H]1[C@@H](/C(=C\CC(O)C(C)(C)O)COC(C)=O)CC[C@@]2(C)C[C@]1(O)CC[C@H]2O (stereo partly drawn) [UMBELLACIN I]
[3]
  EC50: 3.6 µg/mL (≈ 8.13 µM)
[1]
  Activity: Not toxic
[2]
  Activity: Not toxic

## C=C(C)C(O)C/C=C(/COC(C)=O)[C@H]1CC[C@@]2(C)C[C@](O)(CC[C@H]2O)[C@@H]1C(=O)OC (stereo partly drawn) [UMBELLACIN B]
[3]
  EC50: 1.6 µg/mL (≈ 3.77 µM)
[1]
  Activity: Not toxic
[2]
  Activity: Not toxic

## C=C1CC[C@@H]2O[C@@]2(C)CC[C@H]2[C@H]1C(=O)O[C@@]2(/C=C/C1OC1(C)C)CO (stereo partly drawn)
[1]
  Activity: Not toxic
[2]
  Activity: Not toxic

## C=C1CC[C@@H]2O[C@@]2(C)CC[C@H]2[C@H]1C(=O)O[C@@]2(/C=C/C1OC1(C)C)COC(C)=O (stereo partly drawn)
[1]
  Activity: Not toxic
[2]
  Activity: Not toxic

## C=C1CC/C=C(\C)CC[C@H](/C(=C\CC(O)C(C)(C)O)COC(C)=O)[C@H]1C(=O)OC (stereo partly drawn) [UMBELLACIN F]
[3]
  EC50: 3.7 µg/mL (≈ 9.06 µM)
[1]
  Activity: Not toxic
[2]
  Activity: Not toxic

## COC(=O)[C@@H]1[C@@H](/C(=C\CC(O)C(C)(C)O)COC(C)=O)CC[C@]2(C)[C@@H]3CC[C@]12CO3 (stereo partly drawn) [UMBELLACIN D]
[3]
  EC50: 4.2 µg/mL (≈ 9.89 µM)
[1]
  Activity: Not toxic
[2]
  Activity: Not toxic
